Activity calls are given as the source filed them. The rule behind the calls is not given here.

For series [1], the system named is Jurkat. Description: Cytotoxicity against human Jurkat cells at 1 uM. Format: functional, cell-based. The method, boiled down: (§1)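 Jurkat human T-cell leukemia cells exposed to compounds at 10⁻²–10 μM. Proliferation read by ³H-thymidine incorporation and expressed as stimulation index (SI). Mean ± SE, n = 4.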
In series [2] the test system is Jurkat. Description: Immunomodulatory effect in human Jurkat cells assessed as cell proliferation stimulation index at 1 to 10 uM by [3H]thymidine incorporation assay. A general note: Uptake of a labelled nucleoside into DNA is a usual measure of proliferation.
A short description of series [3]: Toxicity in sheep erythrocytes assessed as induction of hemolysis. Format: cell-based, Ovis aries, Erythrocyte. The settings on record: read-out: HD50 (the source's name). The method, boiled down:
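Hemolysis measured on sheep erythrocytes, tested up to 400 μg/mL. Activity expressed as HC50 (μg/mL).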

Series [4] concerns Jurkat. Description: Cytotoxicity against human Jurkat cells at =>10 uM. The series is classed as functional, cell-based. The method in brief: as §1
The test system of series [5] is Jurkat. Nature of the series: Immunomodulatory effect in human Jurkat cells assessed as cell proliferation stimulation index at 0.01 uM by [3H]thymidine incorporation assay.
Series [6] concerns Jurkat. Description: Immunomodulatory effect in human Jurkat cells by [3H]thymidine incorporation assay.
Series [7] deals with Jurkat. Nature of the series: Inhibition of human Jurkat cell proliferation at 1 uM by [3H]thymidine incorporation assay.

As for `CC(=O)N[C@H]1[C@H](O[C@H]2CC[C@]3(C)[C@H]4CC=C5[C@@H]6CC(C)(C)[C@@H](O)C[C@]6(C(=O)O)[C@H](O)C[C@@]5(C)[C@]4(C)CC[C@H]3C2(C)C)O[C@H](CO[C@@H]2O[C@H](C)[C@H](O)[C@H](O)[C@H]2O[C@@H]2OC[C@@H](O)[C@H](O)[C@H]2O)[C@@H](O)[C@@H]1O`, in the series on Jurkat [1], the Activity result was “Not toxic”. The outcome with Jurkat [2] was Active. Also, in series [3], the HC50 is over 400 µg/mL.
For `C=CC(C)(CC/C=C(\CO)C(=O)O[C@H]1C[C@]2(C(=O)O)[C@H](O)C[C@]3(C)C(=CC[C@@H]4[C@@]5(C)CC[C@H](O[C@@H]6O[C@H](CO[C@@H]7O[C@H](C)[C@H](O)[C@H](O)[C@H]7O[C@@H]7OC[C@@H](O)[C@H](O)[C@H]7O)[C@@H](O)[C@H](O)[C@H]6O[C@@H]6O[C@H](CO)[C@@H](O)[C@H](O)[C@H]6O)C(C)(C)[C@@H]5CC[C@]43C)[C@@H]2CC1(C)C)O[C@@H]1O[C@@H](C)[C@H](O)[C@@H](O)[C@@H]1O` (stereo not given in full), in the series with Jurkat [4], the Activity result is “Toxic”. For the same molecule, in series [3], the HC50 was over 400 µg/mL.
For `CC(=O)N[C@H]1[C@H](O[C@H]2CC[C@]3(C)[C@H]4CC=C5[C@@H]6CC(C)(C)[C@@H](OC(=O)c7ccccc7O)C[C@]6(C(=O)O[C@@H]6O[C@H](CO)[C@@H](O)[C@H](O)[C@H]6O[C@@H]6O[C@@H](C)[C@H](O[C@@H]7O[C@@H](CO)[C@H](O)[C@H]7O)[C@@H](O[C@@H]7O[C@H](CO)[C@@H](O)[C@H](O)[C@H]7O)[C@H]6O)[C@H](O)C[C@@]5(C)[C@]4(C)CC[C@H]3C2(C)C)O[C@H](CO[C@@H]2O[C@H](C)[C@H](O)[C@H](O)[C@H]2O[C@@H]2OC[C@@H](O)[C@H](O)[C@H]2O)[C@@H](O)[C@@H]1O` [ADIANTHIFOLIOSIDE A], the Activity result in the series with Jurkat [1] was “Toxic”. In series [3], the HC50 worked out at 17.5 µg/mL.
`C[C@@H]1O[C@@H](O[C@H]2[C@H](OC(=O)[C@]34C[C@H](OC(=O)c5ccccc5O)C(C)(C)C[C@H]3C3=CC[C@@H]5[C@@]6(C)CC[C@H](O[C@@H]7O[C@H](CO[C@@H]8O[C@H](C)[C@H](O)[C@H](O)[C@H]8O[C@@H]8OC[C@@H](O)[C@H](O)[C@H]8O)[C@@H](O)[C@H](O)[C@H]7O[C@@H]7O[C@H](CO)[C@@H](O)[C@H](O)[C@H]7O)C(C)(C)[C@@H]6CC[C@@]5(C)[C@]3(C)C[C@H]4O)O[C@H](CO)[C@@H](O)[C@@H]2O)[C@H](O)[C@H](O[C@@H]2O[C@H](CO)[C@@H](O)[C@H](O)[C@H]2O)[C@H]1O[C@@H]1O[C@@H](CO)[C@H](O)[C@H]1O` [ADIANTHIFOLIOSIDE B]: the Activity was 1.21 with Jurkat [5] and “Dose-dependent effect” in the series on Jurkat [6]. The result in the series with Jurkat [7] was Active.

The values above are taken from ChEMBL document CHEMBL1150676, “Two new biologically active triterpenoidal saponins acylated with salicylic acid from Albizia adianthifolia” (J Nat Prod, 2003).
